# Active and inactive are the calls of the source.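 Rule for the calls, unless noted: active = mean duplicate potentiation above the buffer control mean plus 5 SD of buffer wells; inactive = the rest.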
# Molecular target: Potassium voltage-gated channel subfamily KQT member 1 (Homo sapiens) (UniProt P51787)
# Experiment: KCNQ1 potassium channel potentiators, confirmation, FluxOR thallium flux, CHO cells, duplicates (AID 493007;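 active = potentiation averaged over duplicate wells exceeding buffer-only control mean by more than 3 SD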;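 for outcome: cells depolarized by a potassium plus thallium sulfate stimulus after compound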)
# Details: KCNQ1 cell line, FluxOR thallium flux fluorescence, at 10 µM; active compounds read high, % of reference activator effect, buffer zero
# Outline: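 Material: KCNQ1-expressing CHO cell line; Incubation: FluxOR dye loading 90 min, compound exposure 20 min, room temperature; Detection: FluxOR Tl+ flux fluorescence, 10 s baseline plus 110 s recording; Read-out: percent activation between buffer and R-L3 responses; Control set: buffer-only wells as 0% and R-L3 activator as 100%; Replication: duplicate wells per compound.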
# Sequence of Potassium voltage-gated channel subfamily KQT member 1 (Homo sapiens) (P51787 whole entry, looked up): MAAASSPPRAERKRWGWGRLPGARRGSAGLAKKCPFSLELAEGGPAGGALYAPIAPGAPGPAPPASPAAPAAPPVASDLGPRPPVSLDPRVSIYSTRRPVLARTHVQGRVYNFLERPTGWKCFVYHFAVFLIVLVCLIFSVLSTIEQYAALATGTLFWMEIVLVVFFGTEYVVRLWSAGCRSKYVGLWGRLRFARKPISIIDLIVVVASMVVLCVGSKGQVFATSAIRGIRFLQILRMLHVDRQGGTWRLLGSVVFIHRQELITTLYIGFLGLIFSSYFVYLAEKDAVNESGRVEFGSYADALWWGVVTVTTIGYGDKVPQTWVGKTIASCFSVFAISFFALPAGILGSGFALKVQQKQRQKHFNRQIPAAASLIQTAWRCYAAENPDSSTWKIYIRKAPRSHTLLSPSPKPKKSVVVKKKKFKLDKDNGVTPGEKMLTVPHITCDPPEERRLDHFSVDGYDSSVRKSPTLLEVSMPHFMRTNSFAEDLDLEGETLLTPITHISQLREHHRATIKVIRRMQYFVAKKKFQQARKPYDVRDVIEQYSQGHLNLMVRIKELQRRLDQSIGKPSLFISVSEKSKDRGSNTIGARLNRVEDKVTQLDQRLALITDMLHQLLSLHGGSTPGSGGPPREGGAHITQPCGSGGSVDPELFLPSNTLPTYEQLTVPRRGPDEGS
Structure (SMILES),outcome,potentiation
CN(C)c1ccc(-c2nn3c(-c4ccccc4Cl)nnc3s2)cc1,inactive,–
COc1ccc(-c2csc(NC(=O)C3=NN(c4ccccc4)C(=O)CC3)n2)cc1,–,146% (active)
O=C(NC(=S)Nc1ccccc1N1CCOCC1)c1ccc(-c2ccccc2F)o1,–,51.5% (active)
O=c1c2cc(NC(=S)NCCCN3CCC(Cc4ccccc4)CC3)ccc2nc2n1CCCCC2,inactive,–
Cc1ccc(Oc2ccc(NC(=O)Cn3ccsc3=N)cc2)cc1,inactive,–
Cc1ccc(N=Cc2cc(Br)cc(Cl)c2O)cc1,–,19% (active)
O=C(NC(=S)N1CCc2ccccc21)c1ccccc1Br,–,208% (active)
CCCCn1c(SCC(N)=O)nc2ccc(N3CCOCC3)cc2c1=O,inactive,–
O=C(NC(=S)Nc1nc2ccccc2s1)c1cccs1,–,180% (active)
Cc1nc2ccccn2c1C(=O)N/N=C/c1ccccc1,inactive,–
CC1Cc2ccccc2N1C(=S)NC(=O)c1cccc(Br)c1 (centres undefined),–,224% (active)
CC(=O)N1CCN=C1SCc1ccc(F)cc1,–,120% (active)
COc1ccccc1C(=O)NC(=S)NNC(=O)c1sc2ccccc2c1Cl,–,187% (active)
Cc1c(N=Cc2cc(Br)cc(Br)c2O)cccc1C(=O)O,–,42% (active)

# Molecular target: Potassium voltage-gated channel subfamily KQT member 2 (Rattus norvegicus) (UniProt O88943)
# Experiment: rat KCNQ2 channel potentiation, selectivity assay for KCNQ1 potentiator project, KCNQ2-CHO-K1 cells (AID 493009);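 note: assay conditions were tuned for KCNQ1 rather than KCNQ2 modulators; signal is max minus min fluorescence divided by baseline after thallium stimulus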
# Details: FluxOR thallium flux fluorescence, at 10 µM; active compounds read high, scaled: buffer 0, activator control 100
# Sequence of Potassium voltage-gated channel subfamily KQT member 2 (Rattus norvegicus) (O88943 whole entry, looked up): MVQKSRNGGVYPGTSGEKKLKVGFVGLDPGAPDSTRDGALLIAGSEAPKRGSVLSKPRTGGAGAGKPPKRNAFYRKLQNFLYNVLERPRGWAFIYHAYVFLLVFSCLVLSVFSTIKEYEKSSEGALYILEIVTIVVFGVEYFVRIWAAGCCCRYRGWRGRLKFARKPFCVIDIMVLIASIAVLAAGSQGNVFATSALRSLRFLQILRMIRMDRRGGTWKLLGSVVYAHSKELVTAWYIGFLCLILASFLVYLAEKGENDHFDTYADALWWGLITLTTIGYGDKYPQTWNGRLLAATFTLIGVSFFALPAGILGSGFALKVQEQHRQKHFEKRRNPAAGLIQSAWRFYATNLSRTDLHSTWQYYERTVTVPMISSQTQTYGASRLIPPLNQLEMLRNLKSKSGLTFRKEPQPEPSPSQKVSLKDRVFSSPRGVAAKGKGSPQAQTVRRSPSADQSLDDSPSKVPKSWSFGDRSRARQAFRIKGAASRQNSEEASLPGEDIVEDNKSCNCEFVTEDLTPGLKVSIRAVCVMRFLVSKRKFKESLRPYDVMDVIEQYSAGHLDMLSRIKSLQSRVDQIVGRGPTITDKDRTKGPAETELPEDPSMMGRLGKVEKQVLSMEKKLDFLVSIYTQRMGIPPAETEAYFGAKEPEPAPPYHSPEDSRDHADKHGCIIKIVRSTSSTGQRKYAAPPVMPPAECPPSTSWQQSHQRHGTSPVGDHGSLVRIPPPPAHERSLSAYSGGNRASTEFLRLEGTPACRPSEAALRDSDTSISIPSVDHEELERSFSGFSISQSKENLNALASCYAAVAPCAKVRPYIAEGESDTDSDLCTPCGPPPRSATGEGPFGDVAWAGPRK
Structure (SMILES),potentiation,outcome
C[C@@H](NC(=O)OC(C)(C)C)c1nnc(S(=O)(=O)Cc2ccccc2)o1,158% (active),–
COc1ccc(N=Nc2ccc(O)c3ncccc23)cc1,249% (active),–
O=C(Nc1ccc(N2CCN(c3ccc(O)cc3)CC2)cc1)Oc1ccccc1,–,inactive
OCCCCNCc1ccc(OCc2ccc(Cl)cc2)cc1,332% (active),–
Cc1cccc(CC2CC(=O)N(c3ccc(C)cc3Br)C2=O)c1 (centres undefined),–,inactive
CCCN(CCC)C(=S)NC(=O)c1ccc(-c2ccccc2)cc1,556% (active),–
COc1cc(C(=O)NC(=S)NC(C)C)cc(OC)c1OC,–,inactive
O=C(Nc1nc2c(F)cc(F)cc2s1)C1COc2ccccc2O1 (centres undefined),194% (active),–
CCOC(=O)c1sc(N2N=C(C)C(N=Nc3cccc(C)c3)C2=O)nc1C (centres undefined),148% (active),–
O=C(NC(=S)Nc1ccccc1)c1cc(-c2ccccc2)nc2ccccc12,194% (active),–
Cc1ccccc1OCc1nnc(SCCN2CCCC2)n1-c1ccccc1,–,inactive
CCOC(=O)c1cnc(SCC(=O)Nc2nc(C)c(C)s2)nc1N,–,inactive
O=[N+]([O-])c1ccc(/C=C/C2=NN(c3ccccc3)C(c3ccco3)C2)o1 (centres undefined),–,inactive
CC(C)COn1c(=S)[nH]c2ccccc2c1=O,198% (active),–
C/C(=N\Nc1nc2ccccc2[nH]1)c1ccc(Cl)s1,156% (active),–
CC(O)Cc1cn([C@@H](CCCCN)C(=O)N2CCNCC2)nn1 (some centres undefined),–,inactive
O=P(CCCCCCCCCP(=O)(c1ccccc1)c1ccccc1)(c1ccccc1)c1ccccc1,327% (active),–
CCOC(=O)C1(CCCc2ccccc2)CCN(Cc2cnc(C)s2)CC1,–,inactive
COc1cccc(-c2nnc(Nc3nc4c(F)cccc4s3)o2)c1,280% (active),–
COC(=O)c1c(NS(=O)(=O)Cc2ccccc2)sc2c1CCCC2,186% (active),–

Structure (SMILES),potentiation,outcome
CC(C)c1nc2n[nH]c(N)c2c2c1CCCC2,–,inactive
COc1ccc(OC)c(/C=C2\SC(=S)N(NS(=O)(=O)c3ccc(C)cc3)C2=O)c1,240% (active),–
CC1(c2ccc(OC(F)F)cc2)NC(=O)N(CC(=O)Nc2ccc(OC(F)F)cc2)C1=O (centres undefined),–,inactive
COc1ccc(NS(=O)(=O)c2ccc(N/N=C(\C)c3ccncc3)c([N+](=O)[O-])c2)cc1,–,inactive
COCCn1c(SCC(=O)NCc2ccc3c(c2)OCO3)nnc1C(C)C,–,inactive
Cc1sc2nc(CN3CCOCC3)[nH]c(=S)c2c1C,292% (active),–
CN(C)c1ccc(-c2nn3c(-c4ccccc4Cl)nnc3s2)cc1,–,inactive
COc1ccc(-c2csc(NC(=O)C3=NN(c4ccccc4)C(=O)CC3)n2)cc1,–,inactive
O=C(NC(=S)Nc1ccccc1N1CCOCC1)c1ccc(-c2ccccc2F)o1,182% (active),–
O=c1c2cc(NC(=S)NCCCN3CCC(Cc4ccccc4)CC3)ccc2nc2n1CCCCC2,–,inactive
Cc1ccc(Oc2ccc(NC(=O)Cn3ccsc3=N)cc2)cc1,–,inactive
Cc1ccc(N=Cc2cc(Br)cc(Cl)c2O)cc1,142% (active),–
O=C(NC(=S)N1CCc2ccccc21)c1ccccc1Br,490% (active),–
CCCCn1c(SCC(N)=O)nc2ccc(N3CCOCC3)cc2c1=O,–,inactive
O=C(NC(=S)Nc1nc2ccccc2s1)c1cccs1,389% (active),–
Cc1nc2ccccn2c1C(=O)N/N=C/c1ccccc1,–,inactive
CC1Cc2ccccc2N1C(=S)NC(=O)c1cccc(Br)c1 (centres undefined),576% (active),–
CC(=O)N1CCN=C1SCc1ccc(F)cc1,329% (active),–
COc1ccccc1C(=O)NC(=S)NNC(=O)c1sc2ccccc2c1Cl,361% (active),–
Cc1c(N=Cc2cc(Br)cc(Br)c2O)cccc1C(=O)O,–,inactive
